# Measured values from ChEMBL document CHEMBL1240439, “Synthesis and docking studies of novel benzopyran-2-ones with anticancer activity” (2010).
# How the values were obtained:
# Type in all cases: functional
# MOLT-4 = experiment: Cytotoxicity against human MOLT4 cells assessed as cell growth at 10 uM after 48 hrs by sulforhodamine B assay; conditions: MOLT-4, 48 h, read-out: Activity
# OVCAR-4 = experiment: Cytotoxicity against human OVCAR4 cells assessed as cell growth at 10 uM after 48 hrs by sulforhodamine B assay; conditions: OVCAR-4, 48 h, read-out: Activity
# HOP-62 = experiment: Cytotoxicity against human HOP62 cells assessed as cell growth at 10 uM after 48 hrs by sulforhodamine B assay; conditions: HOP-62, 48 h, read-out: Activity
# BT-549 = experiment: Cytotoxicity against human BT549 cells assessed as cell growth at 10 uM after 48 hrs by sulforhodamine B assay; conditions: BT-549, 48 h, read-out: Activity
# OVCAR-8 = experiment: Cytotoxicity against human OVCAR8 cells assessed as cell growth at 10 uM after 48 hrs by sulforhodamine B assay; conditions: OVCAR-8, 48 h, read-out: Activity
# UO-31 = experiment: Cytotoxicity against human UO31 cells assessed as cell growth at 10 uM after 48 hrs by sulforhodamine B assay; conditions: UO-31, 48 h, read-out: Activity
# Malme-3M = experiment: Cytotoxicity against human MALME-3M cells assessed as cell growth at 10 uM after 48 hrs by sulforhodamine B assay; conditions: read-out: Activity
# [1] = Cytotoxicity against human colon cancer cells after 48 hrs by sulforhodamine B assay; conditions: Cancer cell lines
# Procedure, shortened: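 Cells plated at 5000–40,000/well according to doubling time, then held 24 h at 37 °C, 5% CO2, with time-zero plates TCA-fixed. DMSO stocks (400× top concentration) were diluted in medium containing 50 μg/ml gentamycin, giving five 10-fold or ½-log concentrations. After 48 h, adherent cells were fixed in 10% TCA and suspension cells in 16% TCA (final), stained with 0.4% SRB, read at 515 nm. GI50, TGI and LC50 were calculated per cell line.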
smiles,measurement,setting,value
Cc1cc(=O)n(C(=O)COc2ccc3c(-c4ccccc4)cc(=O)oc3c2C)[nH]1,growth at 10 µM,MOLT-4,22.7%
same,growth at 10 µM,OVCAR-4,-42.9%
same,growth at 10 µM,HOP-62,-18.6%
same,growth at 10 µM,BT-549,-65.8%
same,growth at 10 µM,OVCAR-8,-30.5%
same,growth at 10 µM,UO-31,18.6%
same,growth at 10 µM,Malme-3M,-8.61%
same,GI50,[1],8.98 µM
same,TGI,[1],32.6 µM
same,CC50,[1]; read-out: LC50 (the source's name),64.5 µM
